Results: ChEMBL document CHEMBL4706672 (J Med Chem, 2021)
The source made the active and inactive calls. No cut-off for these calls is given here.

Assays:
[1] = molecular target: T1, Protein cereblon/E3 ubiquitin-protein ligase ZFP91 (Homo sapiens, UniProt Q96SW2+Q96JP5); experiment: Protac activity at CRBN/ZFP91 in human BxPC-3 cells assessed as induction of ZF91 degradation incubated for 24 hrs by western blot analysis; assay type: cell-based
Procedure, shortened: (§1)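 BxPC-3 cells treated for 4, 16 or 24 h across a concentration series. ZFP91 immunoblotted against GAPDH; bands quantified by densitometry, DC50 calculated from dose-response curves of the densitometry.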

[2] = molecular target: T2, Protein cereblon/Signal transducer and activator of transcription 3 (Homo sapiens, UniProt P40763+Q96SW2); experiment: Protac activity at CRBN/STAT3 in human BxPC-3 cells assessed as decrease in STAT3 expression level at 5 uM after 16 hrs by western blot analysis; assay type: cell-based
T2 sequence (P40763 2-770 limits assumed): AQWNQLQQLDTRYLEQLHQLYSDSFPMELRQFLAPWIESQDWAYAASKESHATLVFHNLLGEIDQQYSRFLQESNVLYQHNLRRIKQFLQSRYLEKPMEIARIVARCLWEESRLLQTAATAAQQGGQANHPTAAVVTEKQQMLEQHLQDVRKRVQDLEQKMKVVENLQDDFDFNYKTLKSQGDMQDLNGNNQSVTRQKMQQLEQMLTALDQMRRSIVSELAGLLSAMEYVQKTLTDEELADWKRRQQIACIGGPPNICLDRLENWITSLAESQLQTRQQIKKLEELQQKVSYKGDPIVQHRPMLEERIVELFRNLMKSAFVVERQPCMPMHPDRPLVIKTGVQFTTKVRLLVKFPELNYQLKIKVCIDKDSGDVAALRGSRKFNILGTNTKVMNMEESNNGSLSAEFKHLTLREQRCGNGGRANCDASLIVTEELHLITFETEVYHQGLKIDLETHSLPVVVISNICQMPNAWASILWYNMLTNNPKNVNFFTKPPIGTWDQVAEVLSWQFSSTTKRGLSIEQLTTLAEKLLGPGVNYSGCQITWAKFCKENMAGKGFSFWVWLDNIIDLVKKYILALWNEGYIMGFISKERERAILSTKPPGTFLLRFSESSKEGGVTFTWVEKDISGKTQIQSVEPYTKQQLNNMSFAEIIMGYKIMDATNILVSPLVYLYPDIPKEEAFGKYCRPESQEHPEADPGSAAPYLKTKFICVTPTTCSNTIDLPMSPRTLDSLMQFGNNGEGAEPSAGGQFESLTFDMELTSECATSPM
T2 sequence (Q96SW2 whole entry partner): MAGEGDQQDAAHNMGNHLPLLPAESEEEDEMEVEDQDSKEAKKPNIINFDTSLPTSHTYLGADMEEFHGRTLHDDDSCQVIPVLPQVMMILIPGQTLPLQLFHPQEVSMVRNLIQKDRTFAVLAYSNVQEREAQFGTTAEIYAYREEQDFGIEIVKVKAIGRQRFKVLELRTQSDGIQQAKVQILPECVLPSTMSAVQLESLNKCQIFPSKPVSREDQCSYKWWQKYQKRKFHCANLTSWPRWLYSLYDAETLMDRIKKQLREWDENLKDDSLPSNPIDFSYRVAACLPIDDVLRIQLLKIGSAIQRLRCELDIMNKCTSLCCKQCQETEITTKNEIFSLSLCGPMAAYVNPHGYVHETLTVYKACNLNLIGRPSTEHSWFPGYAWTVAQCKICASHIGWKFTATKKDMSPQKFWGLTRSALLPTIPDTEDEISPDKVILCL
Procedure, shortened: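 BxPC-3 cells seeded at 500 × 10^3 per well in 6-well plates, treated 16 h. Sonication lysis at 4 °C in Tris/NaCl/Triton/SDS buffer pH 7.4 with protease and phosphatase inhibitors, BCA protein assay, SDS-PAGE, PVDF transfer. Probed for STAT3, pSTAT3 and NQO1 with GAPDH loading control; fluorescent secondary detection.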

[3] = molecular target: T2, Protein cereblon/Signal transducer and activator of transcription 3; experiment: Protac activity at CRBN/STAT3 in human BxPC-3 cells assessed as decrease in STAT3 expression level at 2 to 6 uM incubated for 12 hrs in presence of proteasome inhibitor MG132 by western blot analysis; assay type: cell-based; settings: dose 2-6 µM
Procedure, shortened: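 Immunoblot of BxPC-3 cells given a 2 h pretreatment with MG132 at 10 μM, then test agent for 12 h. Cell lysis, BCA assay, SDS-PAGE/PVDF, probed for STAT3, pSTAT3 and NQO1 with GAPDH as reference.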

[4] = molecular target: T1, Protein cereblon/E3 ubiquitin-protein ligase ZFP91; experiment: Protac activity at CRBN/ZFP91 in human BxPC-3 cells assessed as induction of ZF91 degradation at 1 uM incubated for 16 hrs by western blot analysis; assay type: cell-based; procedure, shortened: as §1
Target sequence in this assay (Q96JP5 2-570 partner limits assumed): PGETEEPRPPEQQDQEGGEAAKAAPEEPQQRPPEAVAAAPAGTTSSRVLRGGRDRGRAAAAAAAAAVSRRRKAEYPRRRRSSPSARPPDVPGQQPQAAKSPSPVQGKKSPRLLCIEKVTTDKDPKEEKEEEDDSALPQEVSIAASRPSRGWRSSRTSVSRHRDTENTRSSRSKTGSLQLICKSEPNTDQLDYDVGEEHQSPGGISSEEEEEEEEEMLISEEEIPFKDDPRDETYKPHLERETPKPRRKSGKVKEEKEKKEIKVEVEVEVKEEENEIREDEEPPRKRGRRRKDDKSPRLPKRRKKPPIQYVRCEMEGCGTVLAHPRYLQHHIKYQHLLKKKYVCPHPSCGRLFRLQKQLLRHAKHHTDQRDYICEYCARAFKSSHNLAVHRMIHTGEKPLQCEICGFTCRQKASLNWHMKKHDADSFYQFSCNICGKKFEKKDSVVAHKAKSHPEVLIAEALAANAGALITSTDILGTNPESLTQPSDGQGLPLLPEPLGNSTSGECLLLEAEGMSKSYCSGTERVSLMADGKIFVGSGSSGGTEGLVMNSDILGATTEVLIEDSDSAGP
Target sequence in this assay (Q96SW2 whole entry): as the sequence (Q96SW2 whole entry partner) above

[5] = molecular target: T1, Protein cereblon/E3 ubiquitin-protein ligase ZFP91; experiment: Protac activity at CRBN/ZFP91 in human BxPC-3 cells assessed as ZF91 protein degradation at 1 uM incubated for 16 hrs in presence of proteasome inhibitor carfilzomib by western blot analysis; assay type: cell-based
Procedure, shortened: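 BxPC-3 cells pretreated 1 h with carfilzomib at 1 μM, then exposed 16 h. Lysates blotted for ZFP91 with GAPDH control; bands quantified by densitometry.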
Target sequence in this assay (Q96JP5 2-570 partner limits assumed): as the sequence (Q96JP5 2-570 partner limits assumed) above
Target sequence in this assay (Q96SW2 whole entry): as the sequence (Q96SW2 whole entry partner) above

[6] = molecular target: Protein cereblon/Transmembrane protease serine 4 (Homo sapiens) (UniProt Q9NRS4+Q96SW2); experiment: Protac activity at CRBN/TMPRSS4 in human BxPC-3 cells assessed as TMPRSS4 degradation incubated for 16 hrs by proteomic analysis; assay type: cell-based
Procedure, shortened: (§2)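 BxPC-3 cells exposed 16 h in triplicate (control, PROTAC) or duplicate (other arms); lysed in RIPA at 4 °C, 75 μg protein per sample. Reduced with DTT (1 h, 55 °C), alkylated with 2-chloroacetamide, acetone-precipitated, trypsin-digested overnight at 37 °C, TMT 10plex labelled, relative quantitation by LC-tandem MS.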

[7] = molecular target: Protein cereblon/Apoptosis-stimulating of p53 protein 2 (Homo sapiens) (UniProt Q96SW2+Q13625); experiment: Protac activity at CRBN/TP53BP2 in human BxPC-3 cells assessed as TP53BP2 degradation incubated for 16 hrs by proteomic analysis; assay type: cell-based; procedure, shortened: as §2
Protein cereblon/Apoptosis-stimulating of p53 protein 2 (Homo sapiens), sequence (Q13625 whole entry, looked up): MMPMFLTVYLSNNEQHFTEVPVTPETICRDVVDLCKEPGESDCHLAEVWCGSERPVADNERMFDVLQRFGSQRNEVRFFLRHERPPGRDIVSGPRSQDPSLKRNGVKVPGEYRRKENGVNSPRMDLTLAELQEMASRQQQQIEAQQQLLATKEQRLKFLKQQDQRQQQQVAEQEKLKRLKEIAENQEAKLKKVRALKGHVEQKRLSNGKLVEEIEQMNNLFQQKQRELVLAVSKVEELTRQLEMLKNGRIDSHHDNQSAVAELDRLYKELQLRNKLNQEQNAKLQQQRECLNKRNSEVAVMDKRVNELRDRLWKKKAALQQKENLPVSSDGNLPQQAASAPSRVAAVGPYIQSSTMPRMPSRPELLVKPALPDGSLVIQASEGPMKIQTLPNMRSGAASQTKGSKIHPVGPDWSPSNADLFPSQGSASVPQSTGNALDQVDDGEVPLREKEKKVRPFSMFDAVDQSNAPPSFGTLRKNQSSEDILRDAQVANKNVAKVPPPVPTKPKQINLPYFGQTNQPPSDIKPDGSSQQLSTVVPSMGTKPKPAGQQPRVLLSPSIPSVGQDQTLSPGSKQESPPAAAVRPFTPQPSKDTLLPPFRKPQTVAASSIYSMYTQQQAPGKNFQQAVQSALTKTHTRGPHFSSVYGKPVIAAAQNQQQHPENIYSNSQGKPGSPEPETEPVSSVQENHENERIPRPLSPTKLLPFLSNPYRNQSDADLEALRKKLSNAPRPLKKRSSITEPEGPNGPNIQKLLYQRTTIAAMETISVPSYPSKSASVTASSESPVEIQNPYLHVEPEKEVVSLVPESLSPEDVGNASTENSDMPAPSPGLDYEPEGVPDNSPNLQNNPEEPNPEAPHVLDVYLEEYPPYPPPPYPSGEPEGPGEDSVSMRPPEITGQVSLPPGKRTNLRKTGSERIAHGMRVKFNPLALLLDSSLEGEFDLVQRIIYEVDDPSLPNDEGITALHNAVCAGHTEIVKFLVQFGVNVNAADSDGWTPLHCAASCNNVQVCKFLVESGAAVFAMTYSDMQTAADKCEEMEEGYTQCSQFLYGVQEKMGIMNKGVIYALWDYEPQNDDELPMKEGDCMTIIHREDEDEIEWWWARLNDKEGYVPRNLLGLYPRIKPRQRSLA
Protein cereblon/Apoptosis-stimulating of p53 protein 2 (Homo sapiens), sequence (Q96SW2 whole entry, looked up): as the sequence (Q96SW2 whole entry partner) above

[8] = molecular target: Protein cereblon/Melanoma-associated antigen D1 (Homo sapiens) (UniProt Q96SW2+Q9Y5V3); experiment: Protac activity at CRBN/MAGED1 in human BxPC-3 cells assessed as MAGED1 degradation incubated for 16 hrs by proteomic analysis; assay type: cell-based
Procedure, shortened: (§3)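 TMT 10plex proteomics. […] Samples (75 μg) were reduced with DTT, alkylated with 2-chloroacetamide, acetone-precipitated, trypsin-digested overnight at 37 °C and TMT-labeled for LC-MS/MS relative quantitation.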

[9] = molecular target: Protein cereblon/E3 ubiquitin-protein ligase SHPRH (Homo sapiens) (UniProt Q96SW2+Q149N8); experiment: Protac activity at CRBN/SHPRH in human BxPC-3 cells assessed as SHPRH degradation incubated for 16 hrs by proteomic analysis; assay type: cell-based; procedure, shortened: as §3
[10] = molecular target: T2, Protein cereblon/Signal transducer and activator of transcription 3; experiment: Protac activity at CRBN/STAT3 in human BxPC-3 cells assessed as STAT3 degradation incubated for 16 hrs by proteomic analysis; assay type: cell-based; procedure, shortened: as §2
[11] = molecular target: Protein cereblon/Protein LTV1 homolog (Homo sapiens) (UniProt Q96SW2+Q96GA3); experiment: Protac activity at CRBN/LTV1 in human BxPC-3 cells assessed as LTV1 degradation incubated for 16 hrs by proteomic analysis; assay type: cell-based; procedure, shortened: as §3
[12] = molecular target: Protein cereblon/Ubiquitin-conjugating enzyme E2 T (Homo sapiens) (UniProt Q96SW2+Q9NPD8); experiment: Protac activity at CRBN/UBE2T in human BxPC-3 cells assessed as UBE2T degradation incubated for 16 hrs by proteomic analysis; assay type: cell-based; procedure, shortened: as §2
[13] = molecular target: Protein cereblon/Carbohydrate sulfotransferase 14 (Homo sapiens) (UniProt Q96SW2+Q8NCH0); experiment: Protac activity at CRBN/CHST14 in human BxPC-3 cells assessed as CHST14 degradation incubated for 16 hrs by proteomic analysis; assay type: cell-based; procedure, shortened: as §3
[14] = molecular target: Protein cereblon/Nectin-1 (Homo sapiens) (UniProt Q96SW2+Q15223); experiment: Protac activity at CRBN/Nectin-1 in human BxPC-3 cells assessed as Nectin-1 degradation incubated for 16 hrs by proteomic analysis; assay type: cell-based; procedure, shortened: as §3
[15] = molecular target: Protein cereblon/E3 SUMO-protein ligase NSE2 (Homo sapiens) (UniProt Q96SW2+Q96MF7); experiment: Protac activity at CRBN/NSMCE2 in human BxPC-3 cells assessed as NSMCE2 degradation incubated for 16 hrs by proteomic analysis; assay type: cell-based; procedure, shortened: as §3
[16] = molecular target: Protein cereblon/Anamorsin (Homo sapiens) (UniProt Q96SW2+Q6FI81); experiment: Protac activity at CRBN/CIAPIN1 in human BxPC-3 cells assessed as CIAPIN1 degradation incubated for 16 hrs by proteomic analysis; assay type: cell-based; procedure, shortened: as §3
Protein cereblon/Anamorsin (Homo sapiens), sequence (Q6FI81 whole entry, looked up): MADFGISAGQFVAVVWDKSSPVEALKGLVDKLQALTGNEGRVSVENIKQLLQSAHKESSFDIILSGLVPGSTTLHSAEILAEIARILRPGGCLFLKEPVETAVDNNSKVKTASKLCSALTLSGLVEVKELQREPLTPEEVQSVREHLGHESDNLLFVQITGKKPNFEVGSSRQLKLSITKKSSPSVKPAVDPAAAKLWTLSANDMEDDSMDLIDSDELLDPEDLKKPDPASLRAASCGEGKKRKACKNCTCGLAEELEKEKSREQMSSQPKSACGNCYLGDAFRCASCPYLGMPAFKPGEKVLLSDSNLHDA
Protein cereblon/Anamorsin (Homo sapiens), sequence (Q96SW2 whole entry, looked up): as the sequence (Q96SW2 whole entry partner) above

[17] = Upregulation of AP-1 protein levels in human BxPC-3 cells incubated for 16 hrs by proteomic analysis; assay type: functional; procedure, shortened: as §2
[18] = Upregulation of IL1RL1 protein levels in human BxPC-3 cells incubated for 16 hrs by proteomic analysis; assay type: functional; procedure, shortened: as §2
[19] = Upregulation of HMGCR protein levels in human BxPC-3 cells incubated for 16 hrs by proteomic analysis; assay type: functional; procedure, shortened: as §2
[20] = Upregulation of GDF15 protein levels in human BxPC-3 cells incubated for 16 hrs by proteomic analysis; assay type: functional; procedure, shortened: as §2
[21] = Upregulation of ceramide glucosyltransferase protein levels in human BxPC-3 cells incubated for 16 hrs by proteomic analysis; assay type: functional
Procedure, shortened: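 BxPC-3 cells exposed to compound (2 μM) or DMSO control for 16 h, then lysed in RIPA buffer at 4 °C. Protein quantified by BCA; 75 μg per sample. TMT 10plex labeling: DTT reduction (1 h, 55 °C), 2-chloroacetamide alkylation (30 min, RT), acetone precipitation, overnight trypsin digestion at 37 °C, then LC-tandem MS relative quantitation. Control and treated samples run in triplicate.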

BXPC-3 [22] = experiment: Antiproliferative activity against ZFP91 knockdown human BxPC-3 cells assessed as reduction in cell viability incubated for 48 hrs by MTT assay; assay type: functional, cell-based; settings: BXPC-3, 48 h
Procedure, shortened: (§4)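 BxPC-3 cells were transfected with ZFP91 siRNA or scrambled control siRNA using Lipofectamine RNAiMAX in Opti-MEM, 5 pmol siRNA per complex. Compound was added together with the siRNA complex.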

BXPC-3 [23] = experiment: Antiproliferative activity against human BxPC-3 cells harboring ZFP91siRNA assessed as reduction in cell viability incubated for 48 hrs by MTT assay; assay type: functional, cell-based; settings: BXPC-3, 48 h; procedure, shortened: as §4

- DC50 [1]: 60 nM
- Activity [2]: Active
- Activity [3]: Active
- Activity [4]: Active
- Activity [5]: inactive
- log2FC [6]: -1.27
- log2FC [7]: -1.02
- log2FC [8]: -0.9
- log2FC [9]: -0.74
- log2FC [10]: -0.69
- log2FC [11]: -0.69
- log2FC [12]: -0.66
- log2FC [13]: -0.64
- log2FC [14]: -0.63
- log2FC [15]: -0.63
- log2FC [16]: -0.59
- IC50 (BXPC-3 [22]): 2100 nM
- IC50 (BXPC-3 [23]): 1200 nM
SMILES: O=C1CCC(N2C(=O)c3cccc(NCCCCCC4CCN(CCNC(=O)c5cc6c(o5)C(=O)c5ccccc5C6=O)CC4)c3C2=O)C(=O)N1 (stereo not drawn)
- log2FC [17]: 1.58
- log2FC [18]: 1.24
- log2FC [19]: 0.83
- log2FC [20]: 0.69
- log2FC [21]: 0.62
